Data from ChEMBL document CHEMBL4014339, “Discovery of 1,4-Benzodiazepine-2,5-dione (BZD) Derivatives as Dual Nucleotide Binding Oligomerization Domain Containing 1/2 (NOD1/NOD2) Antagonists Sensitizing Paclitaxel (PTX) To Suppress Lewis Lung Carcinoma (LLC) Growth in Vivo” (J Med Chem, 2017).
The source made the active and inactive calls. The calls are words filed in the database; no cut-off is given here.

Columns and labels:
[1] = biological target: T1, Nucleotide-binding oligomerization domain-containing protein 1 (Homo sapiens) (UniProt Q9Y239); assay: Antagonist activity at human NOD1 expressed in HEK-Blue cells assessed as inhibition of C12-iE-DAP-stimulated cell activation at 10 uM preincubated for 3 hrs followed by C12-iE-DAP addition measured after 20 hrs by SEAP reporter gene assay; type: cell-based
T1 sequence (whole entry): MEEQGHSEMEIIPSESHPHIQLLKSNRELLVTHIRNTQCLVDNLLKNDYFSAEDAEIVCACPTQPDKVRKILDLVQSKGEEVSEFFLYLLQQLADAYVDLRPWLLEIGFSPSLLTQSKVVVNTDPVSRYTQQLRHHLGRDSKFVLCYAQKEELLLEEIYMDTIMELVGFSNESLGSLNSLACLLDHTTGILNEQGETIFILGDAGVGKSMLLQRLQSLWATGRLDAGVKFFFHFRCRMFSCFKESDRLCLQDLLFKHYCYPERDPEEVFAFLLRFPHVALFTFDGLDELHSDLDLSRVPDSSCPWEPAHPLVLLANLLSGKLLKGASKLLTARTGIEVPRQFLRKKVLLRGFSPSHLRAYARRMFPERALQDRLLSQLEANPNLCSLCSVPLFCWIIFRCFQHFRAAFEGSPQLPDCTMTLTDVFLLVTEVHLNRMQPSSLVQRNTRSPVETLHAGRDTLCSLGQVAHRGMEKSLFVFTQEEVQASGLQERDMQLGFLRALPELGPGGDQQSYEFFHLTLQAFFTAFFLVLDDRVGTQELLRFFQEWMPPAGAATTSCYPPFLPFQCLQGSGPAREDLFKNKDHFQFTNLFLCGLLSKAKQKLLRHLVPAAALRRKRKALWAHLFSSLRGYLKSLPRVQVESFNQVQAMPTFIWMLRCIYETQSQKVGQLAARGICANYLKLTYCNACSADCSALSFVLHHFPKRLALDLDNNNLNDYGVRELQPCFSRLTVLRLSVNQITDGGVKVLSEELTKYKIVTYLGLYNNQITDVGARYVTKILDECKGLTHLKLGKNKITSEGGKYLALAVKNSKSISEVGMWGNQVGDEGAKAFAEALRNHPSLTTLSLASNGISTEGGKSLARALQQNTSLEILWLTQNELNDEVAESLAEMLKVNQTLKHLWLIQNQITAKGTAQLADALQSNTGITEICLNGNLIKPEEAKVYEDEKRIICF
Method in brief: (§1)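 HEK-Blue hNOD1 or hNOD2 cells preincubated with compound 3 h, then stimulated 20 h with C12-iE-DAP 50 ng/mL (NOD1) or MDP 100 ng/mL (NOD2); SEAP in supernatant quantified. Primary screen at 10 μM, hits repeated in triplicate; IC50 from dose-response, mean ± SD (n = 3), only for compounds reaching ≥50% inhibition at the screening concentration.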

[2] = biological target: T1, Nucleotide-binding oligomerization domain-containing protein 1 (Homo sapiens); assay: Antagonist activity at human NOD1 expressed in HEK-blue cells assessed as inhibition of C12-iE-DAP-stimulated cell activation at 5 uM preincubated for 3 hrs followed by C12-iE-DAP addition measured after 20 hrs by SEAP reporter gene assay; type: cell-based
[3] = biological target: T2, Nucleotide-binding oligomerization domain-containing protein 1 (Homo sapiens, UniProt Q9Y239); assay: Antagonist activity at human NOD1 expressed in HEK-blue cells assessed as inhibition of C12-iE-DAP-stimulated cell activation preincubated for 3 hrs followed by C12-iE-DAP addition measured after 20 hrs by SEAP reporter gene assay; type: cell-based; method in brief: as §1
T2 sequence (Q9Y239 whole entry): T1 sequence (whole entry)

[4] = Cytotoxicity against HEK-Blue cells by SRB assay; type: cell-based; settings: human
[5] = biological target: T3, Nucleotide-binding oligomerization domain-containing protein 2 (Homo sapiens, UniProt Q9HC29); assay: Antagonist activity at human NOD2 expressed in HEK-Blue cells assessed as inhibition of MDP-stimulated cell activation at 10 uM preincubated for 3 hrs followed by MDP addition measured after 20 hrs by SEAP reporter gene assay; type: cell-based; method in brief: as §1
[6] = biological target: T3, Nucleotide-binding oligomerization domain-containing protein 2; assay: Antagonist activity at human NOD2 expressed in HEK-Blue cells assessed as inhibition of MDP-stimulated cell activation at 5 uM preincubated for 3 hrs followed by MDP addition measured after 20 hrs by SEAP reporter gene assay; type: cell-based
[7] = biological target: T3, Nucleotide-binding oligomerization domain-containing protein 2; assay: Antagonist activity at human NOD2 expressed in HEK-Blue cells assessed as inhibition of MDP-stimulated cell activation preincubated for 3 hrs followed by MDP addition measured after 20 hrs by SEAP reporter gene assay; type: cell-based; method in brief: as §1
[8] = tested on: Lewis lung carcinoma cell line; assay: Antitumor activity against mouse LLC cells implanted in C57BL/6 mouse assessed as tumor weight inhibition at 12 mg/kg, iv administered every 4 days measured 11 days after tumor implantation; type: functional, organism-based
[9] = biological target: T1, Nucleotide-binding oligomerization domain-containing protein 1 (Homo sapiens); assay: Inhibition of NOD1 in human PBMC-derived macrophages assessed as reduction in C12-iE-DAP-stimulated IL6 mRNA expression at 1 uM preincubated for 1 hr followed by C12-iE-DAP stimulation for 90 mins by RT-qPCR analysis
Method in brief: (§2)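 Human CD14+ monocytes from donor PBMC, differentiated 7 days with M-CSF 20 ng/mL to macrophages; 1.0 × 10^6 cells pretreated 1 h with compound (final 0.1% DMSO), then C12-iE-DAP 500 ng/mL or MDP 5 μg/mL for 90 min. IL-6/TNF-α mRNA by qRT-PCR, normalized to GAPDH; stimulated response set to 100%.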

[10] = biological target: T1, Nucleotide-binding oligomerization domain-containing protein 1 (Homo sapiens); assay: Inhibition of NOD1 in human PBMC-derived macrophages assessed as reduction in C12-iE-DAP-stimulated TNFalpha mRNA expression at 1 uM preincubated for 1 hr followed by C12-iE-DAP stimulation for 90 mins by RT-qPCR analysis; method in brief: as §2

T3 sequence (Q9HC29 whole entry, the tested form may be a part): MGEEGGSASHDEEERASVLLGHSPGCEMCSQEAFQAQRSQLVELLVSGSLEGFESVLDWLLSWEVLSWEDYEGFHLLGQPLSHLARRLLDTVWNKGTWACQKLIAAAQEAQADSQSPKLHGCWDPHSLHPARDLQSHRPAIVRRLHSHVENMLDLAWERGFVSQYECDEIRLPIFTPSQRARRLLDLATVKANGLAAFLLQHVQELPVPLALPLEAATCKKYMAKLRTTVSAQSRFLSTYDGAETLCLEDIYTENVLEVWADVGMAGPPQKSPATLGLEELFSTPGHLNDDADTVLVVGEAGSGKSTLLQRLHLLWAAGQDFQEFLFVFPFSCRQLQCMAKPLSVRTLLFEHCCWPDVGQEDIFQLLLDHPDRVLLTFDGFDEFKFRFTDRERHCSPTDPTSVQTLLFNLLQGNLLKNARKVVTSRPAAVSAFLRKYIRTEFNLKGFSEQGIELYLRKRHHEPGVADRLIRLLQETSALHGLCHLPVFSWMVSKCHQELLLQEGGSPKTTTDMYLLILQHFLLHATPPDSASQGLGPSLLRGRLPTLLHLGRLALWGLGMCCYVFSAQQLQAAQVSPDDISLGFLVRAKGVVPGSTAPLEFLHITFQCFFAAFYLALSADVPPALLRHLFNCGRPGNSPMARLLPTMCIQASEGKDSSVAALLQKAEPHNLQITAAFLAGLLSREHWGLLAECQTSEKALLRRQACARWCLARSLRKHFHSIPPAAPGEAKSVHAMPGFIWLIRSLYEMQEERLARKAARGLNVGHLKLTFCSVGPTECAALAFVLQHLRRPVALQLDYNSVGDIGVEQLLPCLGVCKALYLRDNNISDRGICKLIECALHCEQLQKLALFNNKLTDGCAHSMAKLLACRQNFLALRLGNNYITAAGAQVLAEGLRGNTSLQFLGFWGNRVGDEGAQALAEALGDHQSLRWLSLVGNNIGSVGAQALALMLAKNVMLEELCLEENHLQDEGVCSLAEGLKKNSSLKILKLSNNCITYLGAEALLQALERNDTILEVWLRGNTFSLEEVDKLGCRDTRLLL

Structure (SMILES)	inhibition [1]	inhibition [2]	IC50 [3]	Activity [4]	inhibition [5]	inhibition [6]	IC50 [7]	TGI [8]	inhibition [9]	inhibition [10]
CN(C)c1cccc(Oc2cc3c(cc2NC(=O)COCc2ccc(C(F)(F)F)cc2)NC(=O)[C@@H](CCC(=O)N2CCC(F)CC2)NC3=O)c1	92.6%	90.2%	580 nM	Toxic	94.7%	91.7%	420 nM	–	–	–
CN(C)c1cccc(Oc2cc3c(cc2NC(=O)COCc2ccc(C(F)(F)F)cc2)NC(=O)[C@@H](CCC(=O)N2CCC(F)(F)CC2)NC3=O)c1	90.9%	91.2%	430 nM	Toxic	94.8%	92.8%	810 nM	–	–	–
CC(=O)O[C@H]1C(=O)[C@@]2(C)[C@H]([C@H](OC(=O)c3ccccc3)[C@]3(O)C[C@H](OC(=O)[C@H](O)[C@@H](NC(=O)c4ccccc4)c4ccccc4)C(C)=C1C3(C)C)[C@]1(OC(C)=O)CO[C@@H]1C[C@@H]2O	–	–	–	–	–	–	–	inactive	–	–
Nc1nc2ccccc2n1S(=O)(=O)c1ccc(Cl)cc1	–	–	–	–	–	–	–	–	Active	Active
COC(=O)CC[C@H]1NC(=O)c2cc(Oc3cccc(N(C)C)c3)c(NC(=O)COCc3ccccc3)cc2NC1=O	70.4%	–	–	Non-Toxic	69.1%	–	–	–	–	–
CCCCN(CCCC)C(=O)CC[C@H]1NC(=O)c2cc(Oc3cccc(N(C)C)c3)c(NC(=O)COCc3ccccc3)cc2NC1=O	82%	81.8%	1300 nM	–	88.6%	85%	1320 nM	–	–	–
COC(=O)CC[C@H]1NC(=O)c2cc(Oc3cc(Cl)c(Cl)c(N(C)C)c3Cl)c(NC(=O)COCc3ccccc3)cc2NC1=O	65.3%	79.8%	1330 nM	–	34%	55.9%	3780 nM	–	–	–
COC(=O)CC[C@H]1NC(=O)c2cc(Oc3cccc(N(C)C)c3)c(NC(=O)COCc3ccc(Br)cc3)cc2NC1=O	93.9%	91%	580 nM	–	95.2%	85%	1190 nM	–	–	–
COC(=O)CC[C@H]1NC(=O)c2cc(Oc3cccc(N(C)C)c3)c(NC(=O)COCc3cccc(Br)c3)cc2NC1=O	89.6%	82.9%	1330 nM	–	86.7%	65.9%	2280 nM	–	–	–
CN(C)c1cccc(Oc2cc3c(cc2NC(=O)COCc2ccccc2)NC(=O)[C@@H](CCC(=O)NC(C)(C)C)NC3=O)c1	87.6%	80.3%	1110 nM	–	92.1%	80.3%	2270 nM	–	–	–
COC(=O)CC[C@H]1NC(=O)c2cc(Oc3ccc(Cl)c(N(C)C)c3)c(NC(=O)COCc3ccccc3)cc2NC1=O	73%	58.2%	2900 nM	–	78.1%	59.9%	3550 nM	–	–	–
COC(=O)CC[C@H]1NC(=O)c2cc(Oc3cccc(N(C)C)c3)c(NC(=O)COCc3ccc(F)cc3)cc2NC1=O	46.4%	73.7%	2360 nM	–	71.4%	63.1%	3100 nM	–	–	–
